Test results reported in ChEMBL document CHEMBL1914420, “Investigation of the pyrazinones as PDE5 inhibitors: evaluation of regioisomeric projections into the solvent region” (Bioorg Med Chem Lett, 2011).
One block for each compound: values may come before it.

Tests used:
[1] = biological target: 3',5'-cyclic-AMP phosphodiesterase 7B (Homo sapiens, UniProt Q9NP56); experiment: Inhibition of PDE7B
[2] = biological target: High affinity cAMP-specific and IBMX-insensitive 3',5'-cyclic phosphodiesterase 8A (Homo sapiens, UniProt O60658); experiment: Inhibition of PDE8A
[3] = biological target: High affinity cAMP-specific and IBMX-insensitive 3',5'-cyclic phosphodiesterase 8B (Homo sapiens, UniProt O95263); experiment: Inhibition of PDE8B
[4] = Inhibition of PDE9
[5] = Inhibition of PDE10
Adenosine receptor A1 = biological target: T1, Adenosine receptor A1 (Homo sapiens, UniProt P30542); experiment: Inhibition of adenosine A1 receptor
T1 sequence (P30542 whole entry): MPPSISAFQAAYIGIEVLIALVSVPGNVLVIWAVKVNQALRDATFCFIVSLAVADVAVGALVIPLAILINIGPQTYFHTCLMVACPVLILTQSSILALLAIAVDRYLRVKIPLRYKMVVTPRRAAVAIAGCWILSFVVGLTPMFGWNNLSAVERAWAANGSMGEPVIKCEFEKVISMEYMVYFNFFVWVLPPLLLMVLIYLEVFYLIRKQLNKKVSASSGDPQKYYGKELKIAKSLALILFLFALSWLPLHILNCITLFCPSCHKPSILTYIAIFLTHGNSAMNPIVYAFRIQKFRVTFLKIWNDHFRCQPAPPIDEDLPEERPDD

Acetylcholinesterase = Acetylcholinesterase (Homo sapiens, UniProt P22303); experiment: Inhibition of acetylcholinesterase
[6] = Solubility of the compound at pH 6.5; assay type: physicochemical; details: buffer
[7] = Metabolic stability in human liver microsomes assessed as compound remaining after 1 hr; assay type: ADME, Microsome; details: read-out: Stability
Summary of the method: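 Human liver microsomes; percent parent compound remaining after 1 h incubation.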

[8] = Clearance in rat at 2 mg/kg at pH 5; assay type: ADME, organism-based; design: dose 2 mg/kg; details: in vivo
[9] = Volume of distribution in rat; assay type: ADME, organism-based; details: in vivo
Rattus norvegicus [10] = organism: Rattus norvegicus; experiment: Unbound volume of distribution in rat; assay type: ADME, organism-based; details: in vivo
[11] = Clearance in dog at 2 mg/kg; assay type: ADME, organism-based, Canis lupus familiaris; design: dose 2 mg/kg; details: in vivo
Summary of the method: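 Clearance in mL/min/kg after a 2 mpk dose (n = 3) in vehicle 70% PEG400/20% 0.05 M citrate buffer/10% ethanol, pH 5.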

[12] = Volume of distribution in dog; assay type: ADME, organism-based, Canis lupus familiaris; details: in vivo
Summary of the method: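 Volume of distribution expressed in L/kg.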

[13] = Oral bioavailability in rat at 2 mg/kg; assay type: ADME, organism-based; details: in vivo
[14] = biological target: cGMP-specific 3',5'-cyclic phosphodiesterase (Homo sapiens, UniProt O76074); experiment: Inhibition of PDE5
[15] = Selectivity ratio of IC50 for PDE6 to IC50 for PDE5
Summary of the method: (§1)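 Fold selectivity calculated as PDE11 IC50/PDE5 IC50 or PDE6 IC50/PDE5 IC50, with IC50 values in nM.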

[16] = Selectivity ratio of IC50 for PDE11 to IC50 for PDE5; summary of the method: as §1
CYP2C9 = CYP2C9 (Homo sapiens, UniProt P11712); experiment: Inhibition of CYP2C9 at 3 uM; assay type: ADME
CYP2D6 = CYP2D6 (Homo sapiens, UniProt P10635); experiment: Inhibition of CYP2D6 at 3 uM; assay type: ADME
CYP3A4 = CYP3A4 (Homo sapiens, UniProt P08684); experiment: Inhibition of CYP3A4 at 3 uM; assay type: ADME
Rattus norvegicus [17] = experiment: Antihypertensive activity in spontaneous hypertensive rat assessed as reduction in systolic blood pressure at 20 mg/kg measured after 24 hrs; assay type: functional, Artery
[18] = biological target: Dual specificity calcium/calmodulin-dependent 3',5'-cyclic nucleotide phosphodiesterase 1A (Homo sapiens, UniProt P54750); experiment: Inhibition of PDE1A
[19] = biological target: Dual specificity calcium/calmodulin-dependent 3',5'-cyclic nucleotide phosphodiesterase 1B (Homo sapiens, UniProt Q01064); experiment: Inhibition of PDE1B
[20] = biological target: Dual specificity calcium/calmodulin-dependent 3',5'-cyclic nucleotide phosphodiesterase 1C (Homo sapiens, UniProt Q14123); experiment: Inhibition of PDE1C
[21] = Inhibition of PDE2
[22] = biological target: cGMP-inhibited 3',5'-cyclic phosphodiesterase 3A (Homo sapiens, UniProt Q14432); experiment: Inhibition of PDE3A
[23] = biological target: cGMP-inhibited 3',5'-cyclic phosphodiesterase 3B (Homo sapiens, UniProt Q13370); experiment: Inhibition of PDE3B
[24] = biological target: 3',5'-cyclic-AMP phosphodiesterase 4A (Homo sapiens, UniProt P27815); experiment: Inhibition of PDE4A
[25] = biological target: 3',5'-cyclic-AMP phosphodiesterase 4B (Homo sapiens, UniProt Q07343); experiment: Inhibition of PDE4B
[26] = biological target: 3',5'-cyclic-AMP phosphodiesterase 4C (Homo sapiens, UniProt Q08493); experiment: Inhibition of PDE4C
[27] = biological target: High affinity 3',5'-cyclic-AMP phosphodiesterase 7A (Homo sapiens, UniProt Q13946); experiment: Inhibition of PDE7A

Chain of cGMP-inhibited 3',5'-cyclic phosphodiesterase 3A (Q14432 whole entry): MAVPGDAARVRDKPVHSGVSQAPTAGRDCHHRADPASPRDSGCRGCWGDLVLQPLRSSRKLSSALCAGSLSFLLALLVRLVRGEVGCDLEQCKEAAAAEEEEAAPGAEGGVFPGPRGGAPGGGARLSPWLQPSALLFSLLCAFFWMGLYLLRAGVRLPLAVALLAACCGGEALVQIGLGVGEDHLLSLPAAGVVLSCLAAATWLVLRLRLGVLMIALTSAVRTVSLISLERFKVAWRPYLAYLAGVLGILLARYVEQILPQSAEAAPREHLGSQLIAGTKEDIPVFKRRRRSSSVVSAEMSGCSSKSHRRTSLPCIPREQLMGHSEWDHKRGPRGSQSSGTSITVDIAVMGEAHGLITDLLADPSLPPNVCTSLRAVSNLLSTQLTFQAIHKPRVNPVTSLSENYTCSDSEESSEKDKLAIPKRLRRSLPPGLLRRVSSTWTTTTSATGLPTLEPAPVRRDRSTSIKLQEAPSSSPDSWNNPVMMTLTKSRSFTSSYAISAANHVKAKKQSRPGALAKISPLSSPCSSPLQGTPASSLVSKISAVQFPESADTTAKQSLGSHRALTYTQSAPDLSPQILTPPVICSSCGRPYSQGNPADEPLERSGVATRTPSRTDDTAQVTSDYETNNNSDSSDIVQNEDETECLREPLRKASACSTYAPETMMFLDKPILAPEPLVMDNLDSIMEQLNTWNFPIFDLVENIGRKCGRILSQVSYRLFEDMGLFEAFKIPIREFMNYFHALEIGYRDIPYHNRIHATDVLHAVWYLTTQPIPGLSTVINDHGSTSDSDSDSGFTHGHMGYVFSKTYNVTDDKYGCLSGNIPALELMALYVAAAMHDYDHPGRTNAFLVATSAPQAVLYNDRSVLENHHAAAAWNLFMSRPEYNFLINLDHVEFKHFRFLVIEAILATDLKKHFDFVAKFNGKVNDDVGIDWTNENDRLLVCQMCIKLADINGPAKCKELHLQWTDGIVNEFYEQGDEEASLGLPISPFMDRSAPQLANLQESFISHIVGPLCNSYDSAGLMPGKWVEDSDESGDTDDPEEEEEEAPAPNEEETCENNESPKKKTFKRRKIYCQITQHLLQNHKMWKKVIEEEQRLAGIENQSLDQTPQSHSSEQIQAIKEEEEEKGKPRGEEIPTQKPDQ
Chain of cGMP-inhibited 3',5'-cyclic phosphodiesterase 3B (Q13370 whole entry): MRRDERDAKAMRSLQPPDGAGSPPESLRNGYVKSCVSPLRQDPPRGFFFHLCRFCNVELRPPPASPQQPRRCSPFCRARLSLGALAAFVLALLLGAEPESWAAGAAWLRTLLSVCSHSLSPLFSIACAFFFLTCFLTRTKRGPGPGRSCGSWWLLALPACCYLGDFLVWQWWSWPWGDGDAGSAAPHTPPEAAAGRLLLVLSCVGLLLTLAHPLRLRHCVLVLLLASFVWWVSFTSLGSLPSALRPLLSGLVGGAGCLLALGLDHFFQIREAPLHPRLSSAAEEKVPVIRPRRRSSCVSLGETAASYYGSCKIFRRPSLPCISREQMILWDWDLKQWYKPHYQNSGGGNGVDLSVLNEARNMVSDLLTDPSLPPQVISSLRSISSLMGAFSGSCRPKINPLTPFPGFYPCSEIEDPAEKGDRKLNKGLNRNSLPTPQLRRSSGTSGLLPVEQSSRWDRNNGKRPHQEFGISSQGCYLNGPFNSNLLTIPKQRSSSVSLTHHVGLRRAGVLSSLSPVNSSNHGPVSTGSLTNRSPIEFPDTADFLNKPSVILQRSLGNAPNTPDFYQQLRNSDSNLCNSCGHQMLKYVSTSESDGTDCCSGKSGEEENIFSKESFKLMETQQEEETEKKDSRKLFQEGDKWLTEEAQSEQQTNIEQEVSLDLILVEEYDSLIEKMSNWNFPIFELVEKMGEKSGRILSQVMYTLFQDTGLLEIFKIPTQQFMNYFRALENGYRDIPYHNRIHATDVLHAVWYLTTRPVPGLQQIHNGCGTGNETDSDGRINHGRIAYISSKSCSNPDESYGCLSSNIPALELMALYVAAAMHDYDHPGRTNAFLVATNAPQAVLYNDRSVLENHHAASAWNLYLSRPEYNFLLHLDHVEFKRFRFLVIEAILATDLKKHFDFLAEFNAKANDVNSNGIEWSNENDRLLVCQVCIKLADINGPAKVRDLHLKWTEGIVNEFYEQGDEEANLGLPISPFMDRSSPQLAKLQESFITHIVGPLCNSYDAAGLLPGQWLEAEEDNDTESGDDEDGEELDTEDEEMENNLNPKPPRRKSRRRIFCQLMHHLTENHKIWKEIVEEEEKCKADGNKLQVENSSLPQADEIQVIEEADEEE
Chain of Dual specificity calcium/calmodulin-dependent 3',5'-cyclic nucleotide phosphodiesterase 1B (Q01064 whole entry): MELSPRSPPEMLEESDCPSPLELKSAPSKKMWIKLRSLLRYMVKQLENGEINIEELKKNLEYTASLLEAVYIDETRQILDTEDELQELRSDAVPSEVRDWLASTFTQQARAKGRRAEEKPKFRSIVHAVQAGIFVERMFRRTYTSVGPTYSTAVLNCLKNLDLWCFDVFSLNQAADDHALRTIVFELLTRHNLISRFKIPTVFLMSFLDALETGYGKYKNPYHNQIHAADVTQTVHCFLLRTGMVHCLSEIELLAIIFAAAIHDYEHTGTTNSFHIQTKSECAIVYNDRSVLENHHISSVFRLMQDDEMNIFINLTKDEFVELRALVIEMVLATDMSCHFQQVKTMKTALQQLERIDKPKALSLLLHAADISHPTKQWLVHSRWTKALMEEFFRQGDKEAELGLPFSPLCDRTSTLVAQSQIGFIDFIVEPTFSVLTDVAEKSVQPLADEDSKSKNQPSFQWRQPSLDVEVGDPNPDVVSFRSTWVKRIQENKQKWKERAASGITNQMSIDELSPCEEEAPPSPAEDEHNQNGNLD
Chain of CYP2C9 (P11712 whole entry): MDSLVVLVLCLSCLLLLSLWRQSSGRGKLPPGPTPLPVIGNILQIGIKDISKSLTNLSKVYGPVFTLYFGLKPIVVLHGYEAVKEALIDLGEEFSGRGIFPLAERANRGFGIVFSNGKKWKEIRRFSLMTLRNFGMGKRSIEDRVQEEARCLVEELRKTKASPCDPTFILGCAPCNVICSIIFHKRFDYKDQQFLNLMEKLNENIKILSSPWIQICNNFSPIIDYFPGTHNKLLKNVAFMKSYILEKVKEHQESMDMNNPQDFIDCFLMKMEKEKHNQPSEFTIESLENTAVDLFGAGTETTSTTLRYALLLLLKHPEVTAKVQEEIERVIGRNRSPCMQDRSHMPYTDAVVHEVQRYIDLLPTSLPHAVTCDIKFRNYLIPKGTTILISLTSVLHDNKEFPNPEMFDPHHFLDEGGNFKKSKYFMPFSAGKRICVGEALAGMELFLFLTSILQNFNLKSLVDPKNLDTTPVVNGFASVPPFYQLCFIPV
Chain of Dual specificity calcium/calmodulin-dependent 3',5'-cyclic nucleotide phosphodiesterase 1C (Q14123 whole entry): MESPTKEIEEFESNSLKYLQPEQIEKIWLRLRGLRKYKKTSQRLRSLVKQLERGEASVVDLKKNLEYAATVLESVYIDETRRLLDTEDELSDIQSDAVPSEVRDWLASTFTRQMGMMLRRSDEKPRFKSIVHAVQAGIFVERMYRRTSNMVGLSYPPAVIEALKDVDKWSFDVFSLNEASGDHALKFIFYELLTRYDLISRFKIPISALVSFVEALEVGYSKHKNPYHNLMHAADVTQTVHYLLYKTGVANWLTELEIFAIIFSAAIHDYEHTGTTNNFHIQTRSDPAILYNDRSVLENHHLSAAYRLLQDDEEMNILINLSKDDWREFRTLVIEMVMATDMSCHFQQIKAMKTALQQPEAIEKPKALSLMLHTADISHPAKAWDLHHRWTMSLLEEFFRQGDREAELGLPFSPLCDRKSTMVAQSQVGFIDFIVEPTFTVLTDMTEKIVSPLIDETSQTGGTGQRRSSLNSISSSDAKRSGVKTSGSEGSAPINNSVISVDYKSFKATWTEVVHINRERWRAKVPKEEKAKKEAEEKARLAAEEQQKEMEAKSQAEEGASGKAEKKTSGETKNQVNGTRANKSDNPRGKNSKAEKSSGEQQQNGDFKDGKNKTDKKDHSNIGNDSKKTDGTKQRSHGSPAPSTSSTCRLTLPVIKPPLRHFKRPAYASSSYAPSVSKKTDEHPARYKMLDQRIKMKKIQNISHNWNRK
Chain of 3',5'-cyclic-AMP phosphodiesterase 7B (Q9NP56 whole entry): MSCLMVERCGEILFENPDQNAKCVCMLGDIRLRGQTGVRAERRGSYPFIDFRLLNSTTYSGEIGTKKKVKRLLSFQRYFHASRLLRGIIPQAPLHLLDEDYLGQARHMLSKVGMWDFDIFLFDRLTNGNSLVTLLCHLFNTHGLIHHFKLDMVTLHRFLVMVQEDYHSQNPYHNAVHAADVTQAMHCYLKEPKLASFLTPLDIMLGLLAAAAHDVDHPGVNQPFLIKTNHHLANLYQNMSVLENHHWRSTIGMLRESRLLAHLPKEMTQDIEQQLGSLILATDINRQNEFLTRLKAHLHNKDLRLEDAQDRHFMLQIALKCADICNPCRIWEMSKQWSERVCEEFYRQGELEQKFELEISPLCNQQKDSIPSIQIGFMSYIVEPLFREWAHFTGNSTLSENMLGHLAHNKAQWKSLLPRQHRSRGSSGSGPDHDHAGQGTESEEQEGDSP
Chain of Dual specificity calcium/calmodulin-dependent 3',5'-cyclic nucleotide phosphodiesterase 1A (P54750 whole entry): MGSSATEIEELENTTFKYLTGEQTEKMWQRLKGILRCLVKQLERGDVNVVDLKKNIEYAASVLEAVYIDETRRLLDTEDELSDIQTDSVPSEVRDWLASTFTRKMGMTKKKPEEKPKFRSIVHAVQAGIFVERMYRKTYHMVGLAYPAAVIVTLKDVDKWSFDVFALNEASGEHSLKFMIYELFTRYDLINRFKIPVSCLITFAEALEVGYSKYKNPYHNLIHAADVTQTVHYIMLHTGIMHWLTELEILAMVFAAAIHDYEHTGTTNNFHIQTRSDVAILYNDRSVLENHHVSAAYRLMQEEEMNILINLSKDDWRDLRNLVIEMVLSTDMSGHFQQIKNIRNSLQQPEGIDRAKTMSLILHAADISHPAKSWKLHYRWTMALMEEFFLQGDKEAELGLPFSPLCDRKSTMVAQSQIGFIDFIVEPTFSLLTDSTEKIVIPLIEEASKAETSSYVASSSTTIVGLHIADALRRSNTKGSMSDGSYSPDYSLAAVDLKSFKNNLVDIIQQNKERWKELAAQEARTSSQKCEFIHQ

Structure (SMILES): CCCOCCn1c(=O)nc(NC2CCC(O)CC2)c2nnc(-c3ccc(OC)nc3)cc21 (configuration not stated)
IC50 [1]: > 2000 nM
IC50 [2]: > 2000 nM
IC50 [3]: > 2000 nM
IC50 [4]: > 2000 nM
IC50 [5]: > 2000 nM
IC50 (Adenosine receptor A1): 440 nM
IC50 (Acetylcholinesterase): 5.6 µM
solubility [6]: > 100 µM
remaining at 1 h [7]: 72%
clearance [8]: 2.4 mL/min/kg
Vd [9]: 0.6 L/kg
Vdu (Rattus norvegicus [10]): 4.8 L/kg
clearance [11]: 1.6 mL/min/kg
Vd [12]: 0.3 L/kg
bioavailability [13]: 85%
IC50 [14]: 0.02 nM
Ratio IC50 [15]: 108
Ratio IC50 [16]: 741
inhibition at 3 µM (CYP2C9): 9%
inhibition at 3 µM (CYP2D6): 5%
inhibition at 3 µM (CYP3A4): 23%
Activity (Rattus norvegicus [17]): 20 mmHg
IC50 [18]: > 2000 nM
IC50 [19]: > 2000 nM
IC50 [20]: > 2000 nM
IC50 [21]: > 2000 nM
IC50 [22]: > 2000 nM
IC50 [23]: > 2000 nM
IC50 [24]: > 2000 nM
IC50 [25]: > 2000 nM
IC50 [26]: > 2000 nM
IC50 [27]: > 2000 nM

IC50 [14]: 0.36 nM
Structure (SMILES): CCOCCn1c(=O)nc(NC2CCC(O)CC2)c2nnc(-c3ccc(OC)nc3)cc21 (configuration not stated)

IC50 [14]: 1.31 nM
Ratio IC50 [15]: 576
Ratio IC50 [16]: 1530
Structure (SMILES): CCCOCCn1c(=O)nc(NC2CCNCC2)c2nnc(-c3ccc(OC)nc3)cc21

IC50 [14]: 0.04 nM
Structure (SMILES): COc1ccc(-c2cc3c(nn2)c(NC2CCC(O)CC2)nc(=O)n3CCOCC(F)(F)F)cn1 (configuration not stated)

Ratio IC50 [15]: 157
Ratio IC50 [16]: 2460
Structure (SMILES): CCCOCCn1c(=O)c(N2CCN(CCO)CC2)nc2cnc(-c3ccc(OC)nc3)cc21

IC50 [14]: 0.64 nM
Ratio IC50 [15]: 818
Ratio IC50 [16]: > 311
Structure (SMILES): COc1ccc(-c2cc3c(nn2)c(N2CCN(CCO)CC2)nc(=O)n3CCOCC(F)(F)F)cn1

IC50 [14]: 1.47 nM
Ratio IC50 [15]: 119
Ratio IC50 [16]: 199
Structure (SMILES): CCOCCn1c(=O)nc(NCC(=O)N(C)C)c2nnc(-c3ccc(OC)nc3)cc21

IC50 [14]: 0.1 nM
Ratio IC50 [15]: 143
Ratio IC50 [16]: 1330
Structure (SMILES): CCCOCCn1c(=O)nc(N2CCN(CC(=O)O)CC2)c2nnc(-c3ccc(OC)nc3)cc21

IC50 [14]: 0.35 nM
Ratio IC50 [15]: 245
Ratio IC50 [16]: 1770
Structure (SMILES): CCCOCCn1c(=O)c(N2CCN(CCO)CC2)nc2ncc(-c3ccc(OC)nc3)cc21

Ratio IC50 [15]: 158
Ratio IC50 [16]: 4860
Structure (SMILES): CCCOCCn1c(=O)c(NCCN2CCOCC2)nc2cnc(-c3ccc(OC)nc3)cc21

IC50 [14]: 0.05 nM
Ratio IC50 [15]: 675
Ratio IC50 [16]: 3950
Structure (SMILES): CCCOCCn1c(=O)nc(NC2CCC(O)CC2)c2cnc(-c3ccc(OC)nc3)cc21 (configuration not stated)

IC50 [14]: 2.43 nM
Ratio IC50 [15]: 98
Ratio IC50 [16]: 286
Structure (SMILES): CCOCCn1c(=O)nc(N2CCN(CCO)CC2)c2nnc(-c3ccc(OC)nc3)cc21

IC50 [14]: 0.22 nM
Ratio IC50 [15]: 290
Ratio IC50 [16]: 240
Structure (SMILES): CCCOCCn1c(=O)nc(NCCO)c2nnc(-c3ccc(OC)nc3)cc21

IC50 [14]: 0.44 nM
Ratio IC50 [15]: 296
Ratio IC50 [16]: 277
Structure (SMILES): CCCOCCn1c(=O)nc(NCC(=O)N(C)C)c2nnc(-c3ccc(OC)nc3)cc21

IC50 [14]: 0.05 nM
Ratio IC50 [15]: 139
Ratio IC50 [16]: 250
Structure (SMILES): CCCOCCn1c(=O)nc(NCCC(=O)O)c2nnc(-c3ccc(OC)nc3)cc21

IC50 [14]: 0.08 nM
Ratio IC50 [15]: 334
Ratio IC50 [16]: 9050
Structure (SMILES): CCCOCCn1c(=O)nc(NCCN2CCOCC2)c2cnc(-c3ccc(OC)nc3)cc21

IC50 [14]: 0.01 nM
Structure (SMILES): CCCOCCn1c(=O)nc(NC2CCCC(C(=O)O)C2)c2nnc(-c3ccc(OC)nc3)cc21 (configuration not stated)
